Source: PubChem BioAssay
Only some compounds are listed: those with a hit (about 1.9% of all), similar ones and a draw of the others.
ASAP1 GAP inh: blocks human ASAP1-stimulated Arf1 GTP hydrolysis. Q9ULH1. GDP FP detection. inhibition, % at 16.5 µM. hit rate 0.19% among 360,000; in the data active = inhibition above about 25%;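 also: 0% = vehicle with enzyme and substrate and 100% = no enzyme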
Target sequence (Q9ULH1 325-724 limits assumed): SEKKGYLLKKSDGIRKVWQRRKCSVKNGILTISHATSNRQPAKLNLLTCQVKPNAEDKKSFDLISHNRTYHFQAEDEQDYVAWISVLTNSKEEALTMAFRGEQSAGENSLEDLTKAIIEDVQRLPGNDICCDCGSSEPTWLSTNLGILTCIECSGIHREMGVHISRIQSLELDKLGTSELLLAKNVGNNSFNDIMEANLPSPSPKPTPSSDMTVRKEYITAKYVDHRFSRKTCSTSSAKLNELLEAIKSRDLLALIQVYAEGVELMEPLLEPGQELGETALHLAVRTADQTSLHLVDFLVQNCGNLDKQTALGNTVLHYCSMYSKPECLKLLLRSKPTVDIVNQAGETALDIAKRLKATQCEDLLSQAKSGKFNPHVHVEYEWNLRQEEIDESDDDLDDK
ARFGAP1 inh: inhibits rat ARF GTPase activating protein 1. Q62848. Arfgap1-stimulated ARF1 GTP hydrolysis, GDP FP detection. inhibition, % at 16.5 µM. hit rate 0.26% among 360,000. AID 651572;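 active = inhibition above a per-plate limit, mean inhibition of low control wells plus 3 SD, cut at about 25% in these data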;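 also: 0% = DMSO wells with enzyme and 100% = wells lacking Arfgap1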
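Replicates: Single well per compound | Assay system: Truncated rat Arfgap1 GAP domain | Control set: No-Arfgap1 wells (100%) versus DMSO full-reaction wells (0%) | Times: Enzyme reaction 120 min at 25 °C after 20 min preincubation | Reagent: Human ARF1(Δ1-17)-GTP substrate | Measured by: Tracer-displacement fluorescence polarization with EDTA stop, 620/688 nm | Measure: Percent inhibition of Arfgap1-stimulated GTP hydrolysis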
HGIII-sPLA2 inh: Blocks human group III sPLA2 activity. Q9NZ20. QFRET BODIPY PC-A2 liposome hydrolysis, fluorescence. inhibition, % at 12.2 µM. hit rate 0.56% among 370,000. AID 743126;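 active = inhibition above mean plus 3 SD of compounds lying within the high and low control bounds, cut at about 19% in these data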;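 also: 0% = median of test compound wells and 100% = no enzyme DMSO wells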
PLCg1 inh: blocks human PLC-gamma1 enzyme activity; P19174; purified PLC-gamma1, fluorogenic substrate, fluorescence; inhibition, % at 12.2 µM; hit rate 0.84% among 370,000; in the data active = inhibition above about 9.5%
PLCb3 inh: inhibitors of human phospholipase C beta3 | Purified PLC-beta3, fluorogenic substrate, fluorescence | hit rate 0.18% among 370,000 | AID 720704 | inhibition, % at 12.2 µM; in the data active = inhibition above about 11%;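 also: 0% = median of compound wells on plate and 100% = full blocker control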
hGIII sPLA2 conf: human GIII-sPLA2 inhibition, confirmation | shares compounds with HGIII-sPLA2 inh | recombinant hGIII-sPLA2, BODIPY PC-A2 QFRET fluorescence | inhibition, % at 12.2 µM | hit rate 34% among 2,000 | AID 743280;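 active = mean inhibition across triplicates above the hit cutoff set in the earlier primary screen, cut at about 19% in these data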;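 also: 0% = enzyme with DMSO and 100% = DMSO wells lacking enzyme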
BODIPY interf: 535nm fluorescence interference, HGIII-sPLA2 counter-screen. shares compounds with HGIII-sPLA2 inh. BODIPY FL product fluorescence interference, QFRET. inhibition, % at 12.2 µM. hit rate 8.5% among 2,000. AID 743282;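 active = average inhibition above the solvent-only control mean plus 3 SD, cut at about 6% in these data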;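 also: 0% = DMSO with substrate plus product and 100% = DMSO with substrate alone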
* hit, by the source's call; . = not tested or not shown.

SMILES | ASAP1 GAP inh | ARFGAP1 inh | HGIII-sPLA2 inh | PLCg1 inh | PLCb3 inh | hGIII sPLA2 conf | BODIPY interf
O=C(CN1C(=O)C2(OCCCO2)c2ccccc21)NCc1ccccc1Cl | . | . | 2 | 0 | -2 | . | .
O=c1oc(-c2cccc(C(F)(F)F)c2)nn1-c1ccc(C(F)(F)F)cn1 | 0 | -3 | 21* | 4 | -3 | 42* | 25*
COc1cccc(/C=C2/SC(=S)N(CC(=O)NNC(=O)c3ccccc3O)C2=O)c1 | -5 | -4 | 23* | -4 | -15 | 22* | -8
CCCC1CCC2(CCCN2CCOC(=S)NCc2cccc(C)c2)CC1 (stereo not given) | . | . | -5 | -1 | 1 | . | .
COC(=O)c1cc2c(c3c4cc(OC)ccc4n(S(=O)(=O)c4ccc(F)cc4)c13)C(=O)N(C)C2 | -15 | 14 | 4 | -33 | -44 | . | .
COC(=O)N/N=C/c1cc(N=Nc2ccccc2Cl)ccc1O | 6 | 3 | -2 | 3 | -2 | . | .
[C-]#[N+][C@]12C(=O)[C@H](C=C(Cl)[C@@]1(C)C=C)C(C)(C)[C@H]1C(=O)N(C)c3cccc2c31 | . | . | 31* | 0 | -4 | 21* | -13
COCCCN1C(=O)C(CC(=O)NCc2ccco2)CC(C(=O)N2CCOCC2)=C1C (stereo not given) | -16 | -8 | 21* | 0 | 0 | 0 | 0
O=C(Nc1nc(-c2ccccn2)cs1)c1ncc(Cl)c(Cl)c1Cl | -12 | 0 | 27* | -17 | -20 | 21* | 1
CCCn1c(=O)c(C(=O)NNC(=O)c2ccccc2Cl)c(O)c2ccccc21 | -9 | 13 | 21* | -5 | -12 | 20* | 1
O=[N+]([O-])/C(C(=C(Cl)Cl)N1CCOCC1)=C1\NCCO1 | 1 | 4 | 8 | 0 | -5 | . | .
COCCNC(=O)C[C@H]1CC[C@H]2[C@@H](COc3ccc(NC(=O)Nc4cccc(F)c4)cc3C(=O)N2C)O1 | . | . | -15 | 6 | 3 | . | .
COc1cc(NC(=S)N2CCN(c3ccccn3)CC2)c(OC)cc1Cl | 8 | 0 | 22* | -4 | -4 | 16 | -6
O=C(CSc1nnc(-c2cccnc2)n1Cc1ccco1)Nc1ccc(F)cc1Cl | . | . | 12 | -1 | -1 | . | .
CCN(CC)CCCN(C(=O)c1ccc(Br)cc1)c1nc(-c2ccc(OC)cc2)cs1 | 0 | -3 | -5 | 5 | -3 | . | .
Cc1c(C(=O)NNC(=S)NCc2ccc(Cl)cc2)oc2ccccc12 | 4 | 6 | 24* | -3 | -19 | 14 | 16*
Oc1ccc(Cl)cc1-c1cc(-c2ccccc2Cl)[nH]n1 | 10 | 3 | -21 | 1 | 2 | . | .
Cc1ccc(C)c(S(=O)(=O)/N=C2\C=C(NS(=O)(=O)c3ccccc3)C(=O)c3ccccc32)c1 | -13 | 5 | -9 | -1 | -10 | . | .
CCSc1nnc([C@@H](NC(=O)OC(C)(C)C)C(C)C)o1 | 7 | 5 | 19* | 2 | -4 | 2 | -3
CCc1ccc(CCNC(=O)OC2CC3CC2[C@H]2CCCCN2[C@H]3C)cc1 (stereo not given in full) | . | . | -1 | -1 | 1 | . | .
COc1cccc(-c2csc(NNC(=O)c3cccs3)n2)c1 | 9 | 8 | 23* | -4 | -6 | 45* | 7.3*
Fc1cnc(N2CCN(c3ccccc3)CC2)nc1N1CCN(c2ccccc2)CC1 | 1 | -7 | 21* | 0 | 1 | -1 | -7
O=C(c1ccco1)N1CCN(c2nc(C3CC3)nc3c2nnn3Cc2ccccc2Cl)CC1 | 6 | -4 | -3 | 6 | 5 | . | .
COC(=O)[C@]12C[C@H](CC(=O)NCCC(C)C)C(=O)N(CCc3ccc(OC)c(OC)c3)C1=C[C@H](C(C)C)O[C@@H]2C1CC1 | . | . | 5 | 2 | 2 | . | .
COc1ccc2c(=O)cc(-c3cccnc3)oc2c1OC | -12 | 0 | 20* | -4 | -11 | -1 | -6
CC(C)Oc1ccc(C(=O)Nc2ccc(N(C)C)cc2)cc1 | -5 | 1 | 19* | -2 | -7 | 15 | -6
